Data taken from ChEMBL document CHEMBL3085708, “Identification and profiling of 3,5-dimethyl-isoxazole-4-carboxylic acid [2-methyl-4-((2S,3'S)-2-methyl-[1,3']bipyrrolidinyl-1'-yl)phenyl] amide as histamine H(3) receptor antagonist for the treatment of depression” (Bioorg Med Chem Lett, 2013).
Values after ≈ are worked out from the molar mass of the structure shown.

Columns and labels:
[1] = AUC (0 to infinity) in OF1 mouse plasma at 10 mg/kg, po; assay type: ADME, organism-based; set-up: time infinity, dose 10 mg/kg, route oral
How it was run: (§1)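 Single-dose PK; male OF1 mice and male Sprague-Dawley rats, 2 mg/kg iv and 10 mg/kg po. Mouse vehicles: iv 50% 1-methyl-2-pyrrolidinone in saline (1.0 mg/mL); po 5% DMSO/0.5% MC/0.2% Tween80 (1.0 mg/mL). Rat vehicles: iv saline (0.5 mg/mL); po 0.5% MC/0.2% Tween80 (1.0 mg/mL). Plasma and brain exposure read as AUC0-∞ and t1/2.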

[2] = tested on: Heart; assay: Toxicity in guinea pig heart assessed as effect on coronary pressure at 0.1 to 30 uM; assay type: tissue-based, Cavia porcellus
[3] = tested on: Mus musculus; assay: Toxicity in mouse assessed as effect on behavioral activity at 10 to 30 mg/kg, po by Irwin test; assay type: organism-based; set-up: dose 10-30 mg/kg, route oral; details: in vivo
How it was run: (§2)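 Irwin exploratory general behaviour study in male mice; single oral doses of 0, 10 and 30 mg/kg; behavioural, neurologic and autonomic effects observed.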

[4] = Ratio of AUC (0 to infinity) in brain to plasma in OF1 mouse at 2 mg/kg, iv; assay type: ADME, organism-based; set-up: dose 2 mg/kg, route intravenous; details: brain and plasma, read-out: Ratio AUC
[5] = Drug metabolism in human liver microsomes; assay type: ADME; details: read-out: Drug metabolism
[6] = Ratio of AUC (0 to infinity) in brain to plasma in Sprague-Dawley rat at 2 mg/kg, iv; assay type: ADME, organism-based; set-up: dose 2 mg/kg, route intravenous; details: brain and plasma, read-out: Ratio AUC
[7] = target: Voltage-gated inwardly rectifying potassium channel KCNH2 (Homo sapiens, UniProt Q12809); assay: Inhibition of human ERG current transfected in CHO cells by patch clamp assay; assay type: cell-based
How it was run: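 Whole-cell patch clamp on CHO cells, hERG current; IC50 from n = 4.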

[8] = AUC (0 to infinity) in Sprague-Dawley rat plasma at 2 mg/kg, iv; assay type: ADME, organism-based; set-up: time infinity, dose 2 mg/kg, route intravenous; how it was run: as §1
[9] = Tmax in OF1 mouse plasma at 10 mg/kg, po; assay type: ADME, organism-based; set-up: dose 10 mg/kg, route oral
How it was run: (§3)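 Male OF1 mice given 2 mg/kg iv (50% 1-methyl-2-pyrrolidinone in saline, 1.0 mg/mL) and 10 mg/kg po (5% DMSO/0.5% MC/0.2% Tween80, 1.0 mg/mL); plasma and brain exposure measured; B/P ratio from iv AUC.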

[10] = tested on: Mus musculus; assay: Toxicity in mouse assessed as effect on motility at 30 mg/kg, po; assay type: organism-based; set-up: dose 30 mg/kg, route oral; details: in vivo
How it was run: (§4)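 Acute oral group toxicity in mice: behavioural side effects scored (social interaction, motility, preconvulsant signs, convulsions, tremor) after single po doses of 30 and 100 mg/kg.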

[11] = Solubility of the compound in form of crystalline free base in gastrointestinal tract simulated media; assay type: physicochemical
[12] = tested on: Mus musculus; assay: Toxicity in mouse assessed as effect on social interaction at 30 mg/kg, po; assay type: organism-based; set-up: dose 30 mg/kg, route oral; details: in vivo; how it was run: as §4
[13] = Drug metabolism in rat plasma at 100 ng/ml after 4 hrs; assay type: ADME, cell-free; details: read-out: Drug metabolism
How it was run: (§5)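 Compound spiked into blank plasma of human, mouse, rat, rabbit, macaque and dog at 100 ng/ml, then incubated in a 37 °C water bath for up to 4 h; percent metabolized reported.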

[14] = target: Histamine H3 receptor (Homo sapiens, UniProt Q9Y5N1); assay: Displacement of [3H]-methylhistamine from human histamine H3 receptor transfected in human 293 cells after 1 hr by scintillation counting analysis; assay type: cell-based
[15] = tested on: Hepatocyte; assay: Intrinsic clearance in human hepatocytes measured per 10^6 cells; assay type: ADME, cell-based
How it was run: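 Intrinsic clearance in human hepatocytes, expressed as mL h−1 per 10^6 hepatocytes, n = 4.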

[16] = Toxicity in guinea pig heart assessed as decrease in ventricular contraction at 10 uM relative to control; assay type: tissue-based, Cavia porcellus, Cardiac ventricle
[17] = Drug metabolism in human plasma at 100 ng/ml after 4 hrs; assay type: ADME, cell-free; details: read-out: Drug metabolism; how it was run: as §5
[18] = Drug metabolism in mouse plasma at 100 ng/ml after 4 hrs; assay type: ADME, cell-free; details: read-out: Drug metabolism; how it was run: as §5
[19] = target: Sigma non-opioid intracellular receptor 1 (Homo sapiens) (UniProt Q99720); assay: Inhibition of sigma-1 receptor (unknown origin) at 10 uM relative to control
[20] = Solubility of the compound in form of crystalline free base in water; assay type: physicochemical
[21] = Elimination half life in Sprague-Dawley rat plasma at 10 mg/kg, po; assay type: ADME, organism-based; set-up: dose 10 mg/kg, route oral; details: read-out: beta t1/2 (converted); how it was run: as §1
[22] = tested on: Mus musculus; assay: Plasma clearance in OF1 mouse at 2 mg/kg, iv; assay type: ADME, organism-based; set-up: dose 2 mg/kg, route intravenous; details: in vivo; how it was run: as §3
[23] = tested on: Mus musculus; assay: Toxicity in mouse assessed as effect on neurological activity at 10 to 30 mg/kg, po by Irwin test; assay type: organism-based; set-up: dose 10-30 mg/kg, route oral; details: in vivo; how it was run: as §2
[24] = Mutagenic activity in micronucleus (unknown origin) at 5 to 950 ug/mL in presence of human liver microsomes; assay type: toxicity
How it was run: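 In vitro micronucleus test; concentrations 5 to 950 µg/mL, run with and without metabolic activation by human liver microsomes.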

[25] = Oral bioavailability in Sprague-Dawley rat at 10 mg/kg; assay type: ADME, organism-based; details: in vivo
How it was run: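 Male Sprague-Dawley rats dosed 2 mg/kg iv in saline (0.5 mg/mL) and 10 mg/kg po in 0.5% MC/0.2% Tween80 (1.0 mg/mL); plasma and brain concentrations followed.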

[26] = Drug metabolism in guinea pig liver microsomes; assay type: ADME, Cavia porcellus, Microsome; details: read-out: Drug metabolism
[27] = Elimination half life in OF1 mouse plasma at 2 mg/kg, iv; assay type: ADME, organism-based; set-up: dose 2 mg/kg, route intravenous; details: read-out: beta t1/2 (converted); how it was run: as §1
[28] = Cmax in Sprague-Dawley rat plasma at 10 mg/kg, po; assay type: ADME, organism-based; set-up: dose 10 mg/kg, route oral
How it was run: (§6)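 Oral PK at 10 mg/kg po in male OF1 mice (vehicle 5% DMSO/0.5% MC/0.2% Tween80, 1.0 mg/mL) and male Sprague-Dawley rats (vehicle 0.5% MC/0.2% Tween80, 1.0 mg/mL). Cmax and tmax taken from plasma and brain concentration–time profiles.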

[29] = Cmax in OF1 mouse brain at 10 mg/kg, po; assay type: ADME, organism-based; set-up: dose 10 mg/kg, route oral; how it was run: as §6
[30] = Elimination half life in Sprague-Dawley rat brain at 10 mg/kg, po; assay type: ADME, organism-based; set-up: dose 10 mg/kg, route oral; details: read-out: beta t1/2 (converted); how it was run: as §1
[31] = tested on: Rattus norvegicus; assay: Antidepression-like activity in po dosed rat assessed as decrease in immobility time by forced swimming test; assay type: functional
How it was run: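 Rat forced-swim test, immobility time as read-out. Test agent given po in MC/0.6% + H2O at 1, 3 and 10 mg/kg; imipramine reference at 60 mg/kg po.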

[32] = Elimination half life in Sprague-Dawley rat plasma at 2 mg/kg, iv; assay type: ADME, organism-based; set-up: dose 2 mg/kg, route intravenous; details: read-out: beta t1/2 (converted); how it was run: as §1
[33] = Drug metabolism in macaque plasma at 100 ng/ml after 4 hrs; assay type: ADME, cell-free; details: macaca, read-out: Drug metabolism; how it was run: as §5
[34] = organism: Homo sapiens; assay: Inhibition of sigma-2 receptor (unknown origin) at 10 uM relative to control
[35] = target: Histamine H3 receptor (Rattus norvegicus, UniProt Q9QYN8); assay: Displacement of [3H]-methylhistamine from rat histamine H3 receptor (445 amino acid residues) transfected in human 293 cells after 1 hr by scintillation counting analysis; assay type: cell-based
[36] = Oral bioavailability in OF1 mouse at 10 mg/kg; assay type: ADME, organism-based; details: in vivo; how it was run: as §3
[37] = Toxicity in po dosed mouse; details: in vivo
[38] = target: Cytochrome P450 2C9 (Homo sapiens, UniProt P11712); assay: Inhibition of CYP2C9 (unknown origin) after 4 hrs; assay type: ADME
[39] = target: Cytochrome P450 3A4 (Homo sapiens, UniProt P08684); assay: Inhibition of CYP3A4 (unknown origin) after 4 hrs; assay type: ADME
[40] = tested on: Mus musculus; assay: Toxicity in mouse assessed as effect on preconvulsion at 30 mg/kg, po; assay type: organism-based; set-up: dose 30 mg/kg, route oral; details: in vivo; how it was run: as §4

Chain of Histamine H3 receptor (Homo sapiens, UniProt Q9Y5N1) (Q9Y5N1 whole entry): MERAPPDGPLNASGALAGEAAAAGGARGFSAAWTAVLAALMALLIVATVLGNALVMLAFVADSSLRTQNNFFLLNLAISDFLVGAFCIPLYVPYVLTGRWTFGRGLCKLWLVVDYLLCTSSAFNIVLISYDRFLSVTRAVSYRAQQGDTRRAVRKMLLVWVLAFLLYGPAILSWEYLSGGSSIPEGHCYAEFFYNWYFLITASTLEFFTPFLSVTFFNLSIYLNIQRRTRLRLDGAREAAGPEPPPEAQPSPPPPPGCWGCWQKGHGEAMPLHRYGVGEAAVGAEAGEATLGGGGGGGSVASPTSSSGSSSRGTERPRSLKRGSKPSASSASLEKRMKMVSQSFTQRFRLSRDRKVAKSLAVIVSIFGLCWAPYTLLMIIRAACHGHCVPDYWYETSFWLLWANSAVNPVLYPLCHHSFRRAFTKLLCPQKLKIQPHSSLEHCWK
Chain of Sigma non-opioid intracellular receptor 1 (Homo sapiens) (Q99720 whole entry): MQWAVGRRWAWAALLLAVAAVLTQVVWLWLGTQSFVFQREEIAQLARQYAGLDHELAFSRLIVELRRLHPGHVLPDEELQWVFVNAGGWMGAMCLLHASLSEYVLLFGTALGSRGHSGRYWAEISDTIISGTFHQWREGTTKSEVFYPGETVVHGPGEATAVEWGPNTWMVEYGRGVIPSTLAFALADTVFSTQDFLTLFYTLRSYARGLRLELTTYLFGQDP
Chain of Cytochrome P450 3A4 (P08684 whole entry): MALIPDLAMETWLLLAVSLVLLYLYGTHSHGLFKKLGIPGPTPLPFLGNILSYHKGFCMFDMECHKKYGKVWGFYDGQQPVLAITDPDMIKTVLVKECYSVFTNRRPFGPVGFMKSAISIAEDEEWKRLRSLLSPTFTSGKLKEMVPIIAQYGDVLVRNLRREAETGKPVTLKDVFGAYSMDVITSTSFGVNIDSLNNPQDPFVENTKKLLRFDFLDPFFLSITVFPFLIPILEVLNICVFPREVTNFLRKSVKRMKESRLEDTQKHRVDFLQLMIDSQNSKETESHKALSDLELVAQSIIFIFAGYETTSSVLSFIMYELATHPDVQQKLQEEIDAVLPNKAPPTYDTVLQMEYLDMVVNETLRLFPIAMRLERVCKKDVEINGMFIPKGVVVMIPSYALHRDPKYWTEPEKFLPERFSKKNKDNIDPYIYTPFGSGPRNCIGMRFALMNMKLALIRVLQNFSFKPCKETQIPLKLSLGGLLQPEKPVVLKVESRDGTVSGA
Chain of Cytochrome P450 2C9 (P11712 whole entry): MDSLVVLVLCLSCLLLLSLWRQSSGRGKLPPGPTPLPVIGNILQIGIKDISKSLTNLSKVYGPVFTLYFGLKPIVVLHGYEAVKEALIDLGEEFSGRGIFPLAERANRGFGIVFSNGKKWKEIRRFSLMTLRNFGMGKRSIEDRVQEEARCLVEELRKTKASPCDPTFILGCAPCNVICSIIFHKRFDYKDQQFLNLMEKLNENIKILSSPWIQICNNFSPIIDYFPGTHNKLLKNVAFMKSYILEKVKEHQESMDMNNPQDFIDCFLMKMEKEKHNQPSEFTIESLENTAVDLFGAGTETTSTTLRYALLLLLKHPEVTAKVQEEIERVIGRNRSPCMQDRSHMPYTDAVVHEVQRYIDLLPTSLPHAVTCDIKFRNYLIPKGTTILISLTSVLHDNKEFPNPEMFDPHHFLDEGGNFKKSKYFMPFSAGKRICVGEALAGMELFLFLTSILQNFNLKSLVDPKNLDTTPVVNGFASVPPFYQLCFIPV
Chain of Histamine H3 receptor (Rattus norvegicus, UniProt Q9QYN8) (Q9QYN8 whole entry): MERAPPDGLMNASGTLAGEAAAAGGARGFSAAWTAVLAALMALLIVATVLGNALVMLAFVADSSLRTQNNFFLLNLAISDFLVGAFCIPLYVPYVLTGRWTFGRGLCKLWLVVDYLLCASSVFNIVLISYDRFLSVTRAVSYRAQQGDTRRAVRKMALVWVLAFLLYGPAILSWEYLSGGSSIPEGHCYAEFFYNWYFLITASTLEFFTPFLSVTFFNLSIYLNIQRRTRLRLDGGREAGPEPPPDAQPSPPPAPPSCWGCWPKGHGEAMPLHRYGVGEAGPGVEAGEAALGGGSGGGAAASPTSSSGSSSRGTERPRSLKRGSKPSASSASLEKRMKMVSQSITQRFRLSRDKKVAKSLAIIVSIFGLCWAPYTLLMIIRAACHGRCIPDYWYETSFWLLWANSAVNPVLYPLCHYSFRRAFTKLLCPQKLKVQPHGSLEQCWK
Chain of Voltage-gated inwardly rectifying potassium channel KCNH2 (Q12809 whole entry): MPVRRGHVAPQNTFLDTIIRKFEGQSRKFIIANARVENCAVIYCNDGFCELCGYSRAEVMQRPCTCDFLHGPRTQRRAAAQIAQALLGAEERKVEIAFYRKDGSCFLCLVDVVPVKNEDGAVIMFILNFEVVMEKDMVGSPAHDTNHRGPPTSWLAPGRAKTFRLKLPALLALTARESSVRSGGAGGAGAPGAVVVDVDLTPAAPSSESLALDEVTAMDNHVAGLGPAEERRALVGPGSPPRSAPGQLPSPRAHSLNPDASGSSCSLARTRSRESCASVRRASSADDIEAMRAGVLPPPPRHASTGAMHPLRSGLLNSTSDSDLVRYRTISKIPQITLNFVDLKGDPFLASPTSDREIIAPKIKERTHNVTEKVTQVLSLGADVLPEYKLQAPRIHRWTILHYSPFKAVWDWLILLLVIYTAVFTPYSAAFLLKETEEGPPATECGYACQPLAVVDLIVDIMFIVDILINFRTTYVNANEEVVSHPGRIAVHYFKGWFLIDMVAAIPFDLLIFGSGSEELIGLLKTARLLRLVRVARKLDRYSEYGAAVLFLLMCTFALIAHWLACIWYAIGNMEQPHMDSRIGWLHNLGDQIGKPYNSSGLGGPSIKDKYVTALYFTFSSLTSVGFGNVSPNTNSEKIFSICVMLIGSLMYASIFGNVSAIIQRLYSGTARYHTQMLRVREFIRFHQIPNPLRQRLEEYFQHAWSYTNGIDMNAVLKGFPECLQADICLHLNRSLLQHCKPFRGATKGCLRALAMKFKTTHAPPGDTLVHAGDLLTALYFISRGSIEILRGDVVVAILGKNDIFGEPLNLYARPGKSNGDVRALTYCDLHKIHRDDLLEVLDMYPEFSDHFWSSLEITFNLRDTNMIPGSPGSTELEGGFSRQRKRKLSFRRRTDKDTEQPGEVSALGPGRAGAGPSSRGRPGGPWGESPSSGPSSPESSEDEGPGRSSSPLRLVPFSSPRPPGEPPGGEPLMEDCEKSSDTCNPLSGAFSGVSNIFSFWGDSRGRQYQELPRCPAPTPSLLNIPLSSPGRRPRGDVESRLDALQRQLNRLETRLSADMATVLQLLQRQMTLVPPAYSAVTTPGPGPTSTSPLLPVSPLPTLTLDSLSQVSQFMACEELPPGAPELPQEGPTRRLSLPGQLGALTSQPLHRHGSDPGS

Cc1cc(N2CC[C@H](N3CCC[C@@H]3C)C2)ccc1NC(=O)c1c(C)noc1C
AUC(0-inf) [1]: 1900 ng·h/mL
Activity [2]: Non-toxic
Activity [3]: Non-toxic
Kp [4]: 1.6
metabolised [5]: < 5%
Kp [6]: 1.1
IC50 [7]: 37 µM
AUC(0-inf) [8]: 1100 ng·h/mL
Tmax [9]: 0.17 h
Activity [10]: Non-toxic
solubility [11]: > 2000 µg/mL
Activity [12]: Non-toxic
metabolised at 4 h, 100 ng/ml [13]: < 5%
Ki [14]: 0.0001 µM
CLH [15]: 0.04 mL/h
inhibition at 10 µM [16]: 23%
metabolised at 4 h, 100 ng/ml [17]: < 5%
metabolised at 4 h, 100 ng/ml [18]: < 5%
inhibition [19]: 73%
solubility [20]: 110 µg/mL (≈ 288 µM)
half-life [21]: 7.8 h
clearance [22]: 50 mL/min/kg
Activity [23]: Non-toxic
Activity [24]: Non-toxic
bioavailability [25]: 56%
metabolised [26]: 35%
half-life [27]: 0.65 h
Cmax [28]: 749 ng/mL
Cmax [29]: 2620 ng/mL
half-life [30]: 9.4 h
Activity [31]: Dose-dependent effect
minimal effective dose ([31]; read-out: MED): 10 mg/kg
half-life [32]: 1.2 h
metabolised at 4 h, 100 ng/ml [33]: < 5%
inhibition [34]: 73%
Ki [35]: 0.0009 µM
bioavailability [36]: 57%
MTD [37]: 30 mg/kg
IC50 [38]: > 100 µM
IC50 [39]: > 100 µM
Activity [40]: Non-toxic
